Laboratory results taken from ChEMBL document CHEMBL2203235, “Optimization of a natural product-based class of γ-secretase modulators” (J Med Chem, 2012).

Key:
[1] = Modulation of gamma-secretase assessed as reduction in amyloid beta 40 level by cell based assay
[2] = Modulation of gamma-secretase assessed as reduction in amyloid beta 42 level by cell based assay
[3] = Modulation of gamma-secretase assessed as increase in amyloid beta 38 level at 800 nM by cell based assay relative to control
[4] = Metabolic stability in human liver microsomes assessed as compound remaining at 1 uM at 60 mins by LC/MS/MS analysis in absence of NADPH; type: ADME, Microsome; settings: liver microsomes, read-out: Stability
Procedure, shortened: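 Human liver microsomes were run without NADPH as a qualitative read of susceptibility to enzymatic hydrolysis. The read-out was percent parent remaining at 60 min.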

[5] = Modulation of gamma secretase in CHO-2B7 cells assessed as reduction in amyloid beta 42 level after 5 hrs by MSD ELISA; type: cell-based; settings: Cricetulus griseus, CHO-2B7, 5 h
[6] = tested on: CHO-2B7; experiment: Modulation of gamma secretase in CHO-2B7 cells assessed as reduction in amyloid beta 40 level at 100 uM after 5 hrs by MSD ELISA; type: cell-based; parameters: scale not given: the % may be the effect or the level left; settings: Cricetulus griseus
[7] = tested on: Liver microsomes; experiment: Metabolic stability in human liver microsomes at 1 uM after 60 mins by LC/MS/MS analysis; settings: 1 h
[8] = tested on: CHO-2B7; experiment: Modulation of gamma secretase in CHO-2B7 cells assessed as reduction in amyloid beta 40 level at 4 mM after 5 hrs by MSD ELISA; type: cell-based; parameters: scale not given: the % may be the effect or the level left; settings: Cricetulus griseus
[9] = Modulation of gamma secretase in CHO-2B7 cells assessed as reduction in amyloid beta 40 level after 5 hrs by MSD ELISA; type: cell-based; settings: Cricetulus griseus, CHO-2B7, 5 h
[10] = Metabolic stability in human liver microsomes assessed as compound remaining at 1 uM at 60 mins by LC/MS/MS analysis in presence of NADPH; type: ADME, Microsome; settings: read-out: Stability
[11] = tested on: CHO-2B7; experiment: Modulation of gamma secretase in CHO-2B7 cells assessed as reduction in amyloid beta 40 level at 20 uM after 5 hrs by MSD ELISA; type: cell-based; parameters: scale not given: the % may be the effect or the level left; settings: Cricetulus griseus
[12] = tested on: CHO-2B7; experiment: Modulation of gamma secretase in CHO-2B7 cells assessed as reduction in amyloid beta 42 level at 4 uM after 5 hrs by MSD ELISA; type: cell-based; parameters: scale not given: the % may be the effect or the level left; settings: Cricetulus griseus
[13] = Ratio of drug uptake in brain to plasma in CD1 mouse at 3 mg/kg, iv at 6 hrs; type: ADME, organism-based; parameters: dose 3 mg/kg, route intravenous; settings: brain and plasma, read-out: BPR
Procedure, shortened: (§1)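 CD-1 mice dosed by the IV route. Plasma and brain drug concentrations were measured at 6 h post dose, or at 2 h for one analogue. The brain-to-plasma ratio was calculated from these concentrations and used to rank CNS penetration.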

[14] = Drug uptake in CD1 mouse brain at 3 mg/kg, iv at 6 hrs; type: ADME, organism-based; parameters: dose 3 mg/kg, route intravenous; settings: read-out: Drug uptake; procedure, shortened: as §1
[15] = Plasma concentration in CD1 mouse at 3 mg/kg, iv at 6 hrs; type: ADME, organism-based; parameters: dose 3 mg/kg, route intravenous; procedure, shortened: as §1
[16] = Modulation of gamma-secretase assessed as increase in amyloid beta 38 level by cell based assay
[17] = tested on: CHO-2B7; experiment: Modulation of gamma secretase in CHO-2B7 cells assessed as reduction in amyloid beta 40 level at 20 mM after 5 hrs by MSD ELISA; type: cell-based; parameters: scale not given: the % may be the effect or the level left; settings: Cricetulus griseus
[18] = tested on: CHO-2B7; experiment: Modulation of gamma secretase in CHO-2B7 cells assessed as reduction in amyloid beta 40 level at 4 uM after 5 hrs by MSD ELISA; type: cell-based; parameters: scale not given: the % may be the effect or the level left; settings: Cricetulus griseus
[19] = Drug uptake in CD1 mouse brain at 1 mg/kg, iv at 6 hrs
[20] = Plasma concentration in CD1 mouse at 1 mg/kg, iv at 6 hrs
[21] = Ratio of drug uptake in brain to plasma in CD1 mouse at 1 mg/kg, iv at 6 hrs; settings: brain and plasma

SMILES: CC(C)CC[C@H](c1ccc(Cl)cc1)N1CC[C@@H](CC(=O)O)C[C@H]1c1ccc(C(F)(F)F)cc1
- IC50 [1]: 8400 nM
- IC50 [2]: 100 nM
- Activity [3]: 280%

SMILES: CC(=O)OC[C@H]1C[C@@H](C)[C@H]2[C@H](O1)[C@H](O)[C@@]1(C)[C@@H]3CC[C@H]4C(C)(C)[C@@H](O[C@H]5CN(C(=O)CC6CC6)CCO5)CC[C@@]45C[C@@]35CC[C@]21C
- remaining at 1 h, 1 µM [4]: 23%
- IC50 [5]: 240 nM
- Activity [6]: 66%

SMILES: CCO[C@@H]([C@H]1C[C@@H](C)[C@H]2[C@H](O1)[C@H](O)[C@@]1(C)[C@@H]3CC[C@H]4C(C)(C)[C@@H](O[C@H]5CN(CC(F)F)CCO5)CC[C@@]45C[C@@]35CC[C@]21C)C(C)(C)O
- Stability [7]: Stable
- IC50 [5]: 540 nM
- Activity [8]: 37%

SMILES: CC(=O)O[C@@H]([C@H]1C[C@@H](C)[C@H]2[C@H](O1)[C@H](O)[C@@]1(C)[C@@H]3CC[C@H]4C(C)(C)[C@@H](OC(=O)NC5CNC5)CC[C@@]45C[C@@]35CC[C@]21C)C(C)(C)O
- remaining at 1 h, 1 µM [4]: 21%
- IC50 [9]: 15000 nM
- IC50 [5]: 47 nM
- IC50 [2]: 47 nM

SMILES: COc1cc(/C=C2\CCCN([C@@H](C)c3ccc(F)cc3)C2=O)ccc1-n1cnc(C)c1
- IC50 [1]: 280 nM
- IC50 [2]: 62 nM
- Activity [3]: 280%

SMILES: CC(=O)O[C@@H]([C@H]1C[C@@H](C)[C@H]2[C@H](O1)[C@H](O)[C@@]1(C)[C@@H]3CC[C@H]4C(C)(C)[C@@H](O[C@H]5CN(C6COC6)CCO5)CC[C@@]45C[C@@]35CC[C@]21C)C(C)(C)O
- remaining at 1 h, 1 µM [4]: 1%
- IC50 [5]: 170 nM
- remaining at 1 h, 1 µM [10]: 1%
- Activity [11]: 35%

SMILES: C[C@@H]1C[C@H]([C@H](O)C(C)(C)O)O[C@H]2[C@H]1[C@@]1(C)CC[C@@]34C[C@@]35CC[C@H](O[C@H]3CN(C6COC6)CCO3)C(C)(C)[C@@H]5CC[C@H]4[C@]1(C)[C@H]2O
- remaining at 1 h, 1 µM [4]: 107%
- IC50 [5]: ≥ 20000 nM
- remaining at 1 h, 1 µM [10]: 81%

SMILES: CC(=O)O[C@@H]([C@H]1C[C@@H](C)[C@H]2[C@H](O1)[C@H](O)[C@@]1(C)[C@@H]3CC[C@H]4C(C)(C)[C@@H](O[C@@H]5OC[C@@H](O)[C@H](O)[C@H]5O)CC[C@@]45C[C@@]35CC[C@]21C)C(C)(C)O
- IC50 [2]: 60 nM

SMILES: CC(C)C[C@H](C(=O)O)c1cc(-c2ccc(C(F)(F)F)cc2)cc(-c2ccc(C(F)(F)F)cc2)c1
- IC50 [1]: 9100 nM
- IC50 [2]: 260 nM
- Activity [3]: 240%

SMILES: CCO[C@@H]([C@H]1C[C@@H](C)[C@H]2[C@H](O1)[C@H](O)[C@@]1(C)[C@@H]3CC[C@H]4C(C)(C)[C@@H](O[C@H]5CN(CC(=O)N6CCC6)CCO5)CC[C@@]45C[C@@]35CC[C@]21C)C(C)(C)O
- Stability [7]: Stable
- IC50 [5]: 250 nM
- Activity [8]: 39%

SMILES: C[C@@H]1C[C@H]([C@H](O)C(C)(C)O)O[C@H]2[C@H]1[C@@]1(C)CC[C@@]34C[C@@]35CC[C@H](O[C@H]3CN(C(=O)CC6CC6)CCO3)C(C)(C)[C@@H]5CC[C@H]4[C@]1(C)[C@H]2O
- Activity [12]: 40%
- IC50 [5]: 70 nM

SMILES: CCO[C@@H]([C@H]1C[C@@H](C)[C@H]2[C@H](O1)[C@H](O)[C@@]1(C)[C@@H]3CC[C@H]4C(C)(C)[C@@H](O[C@H]5CN(C6COC6)CCO5)CC[C@@]45C[C@@]35CC[C@]21C)C(C)(C)O
- Kp at 6 h [13]: 0.5
- Stability [7]: Stable
- remaining at 1 h, 1 µM [4]: 94%
- concentration at 6 h [14]: 12 nM
- IC50 [9]: 4600 nM
- IC50 [5]: 270 nM
- concentration at 6 h [15]: 24 nM

SMILES: C[C@@H]1C[C@H]([C@H](O)C(C)(C)O)O[C@H]2[C@H]1[C@@]1(C)CC[C@@]34C[C@@]35CC[C@H](O[C@H]3CNCCO3)C(C)(C)[C@@H]5CC[C@H]4[C@]1(C)[C@H]2O
- remaining at 1 h, 1 µM [4]: 112%
- IC50 [5]: 1600 nM
- remaining at 1 h, 1 µM [10]: 40%

SMILES: CC(=O)O[C@@H]([C@H]1C[C@@H](C)C2=C(O1)[C@H](O)[C@@]1(C)[C@@H]3CC[C@H]4C(C)(C)[C@@H](O[C@@H]5OC[C@@H](O)[C@H](O)[C@H]5O)CC[C@@]45C[C@@]35CC[C@]21C)C(C)(C)O
- IC50 [16]: 61 nM
- IC50 [1]: 2700 nM
- IC50 [2]: 100 nM

SMILES: CCO[C@@H]([C@H]1C[C@@H](C)[C@H]2[C@H](O1)[C@H](O)[C@@]1(C)[C@@H]3CC[C@H]4C(C)(C)[C@@H](O[C@H]5CN(CC(F)(F)F)CCO5)CC[C@@]45C[C@@]35CC[C@]21C)C(C)(C)O
- Activity [17]: 44%
- Stability [7]: Stable
- IC50 [5]: 2300 nM

SMILES: CCO[C@@H]([C@H]1C[C@@H](C)[C@H]2[C@H](O1)[C@H](O)[C@@]1(C)[C@@H]3CC[C@H]4C(C)(C)[C@@H](O[C@H]5CNCCO5)CC[C@@]45C[C@@]35CC[C@]21C)C(C)(C)O
- Kp at 6 h [13]: 1.67
- Stability [7]: Stable
- remaining at 1 h, 1 µM [4]: 28%
- concentration at 6 h [14]: 320 nM
- IC50 [9]: 1400 nM
- IC50 [5]: 91 nM
- concentration at 6 h [15]: 192 nM

SMILES: CC(=O)O[C@@H]([C@H]1C[C@@H](C)[C@H]2[C@H](O1)[C@H](O)[C@@]1(C)[C@@H]3CC[C@H]4C(C)(C)[C@@H](O[C@H]5CN([C@H]6CCNC6=O)CCO5)CC[C@@]45C[C@@]35CC[C@]21C)C(C)(C)O
- remaining at 1 h, 1 µM [4]: 3%
- IC50 [5]: 170 nM
- remaining at 1 h, 1 µM [10]: 63%

SMILES: CCO[C@@H]([C@H]1C[C@@H](C)[C@H]2[C@H](O1)[C@H](O)[C@@]1(C)[C@@H]3CC[C@H]4C(C)(C)[C@@H](OC(=O)NCCN5CCC5)CC[C@@]45C[C@@]35CC[C@]21C)C(C)(C)O
- Stability [7]: Stable
- Activity [18]: 41%
- IC50 [5]: 220 nM

SMILES: CCO[C@@H]([C@H]1C[C@@H](C)[C@H]2[C@H](O1)[C@H](O)[C@@]1(C)[C@@H]3CC[C@H]4C(C)(C)[C@@H](O[C@H]5CN(CC(=O)N(C)C)CCO5)CC[C@@]45C[C@@]35CC[C@]21C)C(C)(C)O
- Stability [7]: Stable
- IC50 [5]: 270 nM
- Activity [8]: 38%

SMILES: CCO[C@@H]([C@H]1C[C@@H](C)[C@H]2[C@H](O1)[C@H](O)[C@@]1(C)[C@@H]3CC[C@H]4C(C)(C)[C@@H](OC(=O)N5CCN(CCOC)CC5)CC[C@@]45C[C@@]35CC[C@]21C)C(C)(C)O
- concentration at 6 h [19]: 8 nM
- concentration at 6 h [20]: 261 nM
- Stability [7]: Stable
- IC50 [5]: 320 nM
- Kp at 6 h [21]: 0.03
- Activity [11]: 51%

SMILES: CC(=O)O[C@@H]([C@H]1C[C@@H](C)[C@H]2[C@H](O1)[C@H](O)[C@@]1(C)[C@@H]3CC[C@H]4C(C)(C)[C@@H](O[C@H]5CNCCO5)CC[C@@]45C[C@@]35CC[C@]21C)C(C)(C)O
- remaining at 1 h, 1 µM [4]: 7%
- IC50 [9]: 2200 nM
- IC50 [5]: 70 nM
- remaining at 1 h, 1 µM [10]: 3%

SMILES: CCO[C@@H]([C@H]1C[C@@H](C)[C@H]2[C@H](O1)[C@H](O)[C@@]1(C)[C@@H]3CC[C@H]4C(C)(C)[C@@H](OC(=O)N(C)C5CN(C)C5)CC[C@@]45C[C@@]35CC[C@]21C)C(C)(C)O
- concentration at 6 h [19]: 56 nM
- concentration at 6 h [20]: 566 nM
- Stability [7]: Stable
- IC50 [9]: 4300 nM
- IC50 [5]: 61 nM
- Kp at 6 h [21]: 0.1
